# Measurements from ChEMBL document CHEMBL5724801, “EUbOPEN Chemogenomics Library - Multiplex” (2024).
# Values joined by “and” are separate entries in the source; they are usually repeats but may differ in a detail not shown here. Identical values can stand only once.
# System: Fibroblast
# Assay: Multiplex assay against human fibroblast
# Type: toxicity, cell-based
# Outline: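 With compound added, live cells were imaged on a CQ1 microscope at 37°C and 5% CO2; staining with Hoechst33342, BioTracker Green Microtubule Cytoskeleton Dye, MitoTracker Red and Annexin V Alexa Fluor 680 had been done at seeding. The CellPathfinder machine-learning gating scheme split cells into Hoechst high-intensity objects or normal cells, normal cells into healthy, pyknosed or fragmented nuclei, and pyknosed cells into mitotic or apoptotic. The tubulin, mitochondrial-mass and membrane-permeability phenotypes are per cents of healthy-nucleus cells.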
# [1] = 12 h, 1 µM, compound concentration 1 uM
# [2] = 12 h, 10 µM, compound concentration 10 uM
# [3] = 24 h, 1 µM, compound concentration 1 uM
# [4] = 24 h, 10 µM, compound concentration 10 uM
# [5] = 48 h, 1 µM, compound concentration 1 uM
# [6] = 48 h, 10 µM, compound concentration 10 uM
smiles,measurement,setting,value
O=C(Nc1cc(C(F)(F)F)cc(C(F)(F)F)c1)c1cc(Cl)ccc1O [IMD-0354],Population Apoptotic (%),[1],6.12% and 12.9%
same,Population Fragmented Nuclei (%),[1],11.69% and 4.09%
same,Population Healthy Nuclei (%),[1],56.49% and 77.78%
same,Population Hoechst High Intensity Objects (%),[1],0%
same,Population Membrane Permeable-Phenotype (%),[1],4.6% and 8.27%
same,Population Mitochondria Different-Phenotype (%),[1],6.9% and 2.26%
same,Population Mitotic Cells (%),[1],93.88% and 87.1%
same,Population Normal (%),[1],100%
same,Population Pyknosed Nuclei (%),[1],31.82% and 18.13%
same,Population Tubulin-Different-Phenotype (%),[1],8.05% and 22.56%
same,Total Cell Count,[1],154 and 171
same,Population Apoptotic (%),[2],0% and 6.33%
same,Population Fragmented Nuclei (%),[2],23.45% and 22.08%
same,Population Healthy Nuclei (%),[2],49.56% and 45%
same,Population Hoechst High Intensity Objects (%),[2],0%
same,Population Membrane Permeable-Phenotype (%),[2],3.57% and 2.78%
same,Population Mitochondria Different-Phenotype (%),[2],0% and 6.48%
same,Population Mitotic Cells (%),[2],100% and 93.67%
same,Population Normal (%),[2],100%
same,Population Pyknosed Nuclei (%),[2],26.99% and 32.92%
same,Total Cell Count,[2],226 and 240
same,Population Apoptotic (%),[3],9.09% and 16.33%
same,Population Fragmented Nuclei (%),[3],10.5% and 2.76%
same,Population Healthy Nuclei (%),[3],59.12% and 70.17%
same,Population Hoechst High Intensity Objects (%),[3],0%
same,Population Membrane Permeable-Phenotype (%),[3],8.41% and 8.66%
same,Population Mitochondria Different-Phenotype (%),[3],2.8% and 0.79%
same,Population Mitotic Cells (%),[3],90.91% and 83.67%
same,Population Normal (%),[3],100%
same,Population Pyknosed Nuclei (%),[3],30.39% and 27.07%
same,Population Tubulin-Different-Phenotype (%),[3],14.02% and 25.2%
same,Total Cell Count,[3],181
same,Population Apoptotic (%),[4],7.58% and 18.81%
same,Population Fragmented Nuclei (%),[4],25.35% and 26.19%
same,Population Healthy Nuclei (%),[4],44.24% and 33.73%
same,Population Hoechst High Intensity Objects (%),[4],0%
same,Population Mitochondria Different-Phenotype (%),[4],0% and 1.18%
same,Population Mitotic Cells (%),[4],92.42% and 81.19%
same,Population Normal (%),[4],100%
same,Population Pyknosed Nuclei (%),[4],30.41% and 40.08%
same,Total Cell Count,[4],217 and 252
same,Population Apoptotic (%),[5],7.14% and 17.65%
same,Population Fragmented Nuclei (%),[5],19.1% and 8.99%
same,Population Healthy Nuclei (%),[5],49.44% and 71.91%
same,Population Hoechst High Intensity Objects (%),[5],0%
same,Population Membrane Permeable-Phenotype (%),[5],5.68% and 16.41%
same,Population Mitochondria Different-Phenotype (%),[5],9.09% and 0%
same,Population Mitotic Cells (%),[5],92.86% and 82.35%
same,Population Normal (%),[5],100%
same,Population Pyknosed Nuclei (%),[5],31.46% and 19.1%
same,Population Tubulin-Different-Phenotype (%),[5],18.18% and 32.03%
same,Total Cell Count,[5],178
same,Population Apoptotic (%),[6],32.47% and 70.37%
same,Population Fragmented Nuclei (%),[6],33.5%
same,Population Healthy Nuclei (%),[6],28% and 39.5%
same,Population Hoechst High Intensity Objects (%),[6],0%
same,Population Membrane Permeable-Phenotype (%),[6],17.86% and 22.78%
same,Population Mitochondria Different-Phenotype (%),[6],1.79% and 2.53%
same,Population Mitotic Cells (%),[6],67.53% and 29.63%
same,Population Normal (%),[6],100%
same,Population Pyknosed Nuclei (%),[6],38.5% and 27%
same,Population Tubulin-Different-Phenotype (%),[6],26.79% and 75.95%
same,Total Cell Count,[6],200
